In the library only some 2.8% were active in any assay of this set; here they are far more common.
CAL PDZ FP-1 = CAL PDZ (human) peptide binding inhibition. Q9HD26. purified CAL PDZ, TMR-peptide fluorescence polarization, 1 h. inhibition, % at 24.9 µM. 300,000 tested, 0.92% active. AID 602252;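 active = mean inhibition of at least 30% with at least half of replicates also reaching 30%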;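 note: 0% = DMSO neutral control and 100% = excess unlabeled competitor peptide PRC23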
CAL PDZ FP-2 = blocks peptide binding to human CAL PDZ domain; Q9HD26; purified CAL PDZ, TMR-peptide fluorescence polarization, 1 h; inhibition, % at 20 µM; 330,000 tested, 0.02% active; AID 504414;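 active = highest replicate inhibition of at least 40%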;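 note: plate controls were DMSO neutral control wells for no effect and unlabeled competitor peptide control wells for full effect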
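System: purified tagged CAL PDZ domain construct (CerCALP). Schedule: 1 h incubation at room temperature before polarization reading. Medium: 25 mM sodium phosphate pH 7.4, 150 mM NaCl, TCEP, IgG, Thesit. Read-out: percent inhibition from loss of millipolarization. Measured by: FP readout, S and P plane fluorescence. Probe or stimulus: fluorescent TMR peptide probe.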
SR-BI uptake up = SR-BI HDL lipid transfer activation. CHO ldlA[mSR-BI] cells, DiI-HDL uptake fluorescence, 3 h; 100 = double the neutral-control signal. 320,000 tested, 0.096% active. AID 504775. activation, % at 12.5 µM;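 active = mean replicate activation of at least 60% and every replicate at or above 60%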;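 note: 0% = median plate neutral-control signal and 100% = twice that signal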
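Test system: SR-BI-overexpressing, LDLR-lacking CHO cells; Also added: labelled HDL, 10 µg/mL; Measured by: bottom-read cell fluorescence after medium removal, ex 550/em 595 nm; Timing: 3 h uptake period with compound, 37 °C; Buffer or medium: F12, 0.5% BSA, 25 mM HEPES; Doses: single compound concentration, delivered by pin transfer.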
SR-BI HDL uptake = mouse SR-BI HDL lipid transfer inhibition | Q61009 | ldlA[mSR-BI] CHO cells, DiI-HDL uptake fluorescence, 3 h | inhibition, % at 12.5 µM | 320,000 tested, 0.96% active | AID 488896;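 active = mean replicate inhibition of at least 70% and a set share of replicates each scoring 70 or more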;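 note: 0% = median of neutral control wells and 100% = median of positive control wells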
dFosB act = enhances mouse delta FosB homodimer DNA binding | P13346 | purified delta FosB, TAMRA-CDK5 oligo fluorescence polarization; percent of positive-control signal above neutral wells | activation, % at 25 µM | 340,000 tested, 0.99% active;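 active = mean activation above about 17%, with every replicate also reaching it, limit read from the data, passing the limit was not always enough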
Target sequence (P13346 whole entry, looked up): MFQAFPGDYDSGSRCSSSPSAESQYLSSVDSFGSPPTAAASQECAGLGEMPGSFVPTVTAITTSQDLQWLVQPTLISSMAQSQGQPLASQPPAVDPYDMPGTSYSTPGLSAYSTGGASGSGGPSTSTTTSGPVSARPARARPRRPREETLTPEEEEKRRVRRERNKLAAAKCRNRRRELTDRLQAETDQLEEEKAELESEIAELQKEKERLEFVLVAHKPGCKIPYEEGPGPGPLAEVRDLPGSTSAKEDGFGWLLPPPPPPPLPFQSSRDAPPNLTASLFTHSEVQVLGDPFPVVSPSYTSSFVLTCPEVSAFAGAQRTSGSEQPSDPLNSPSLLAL
An asterisk follows results filed as active; . = not tested or not shown.

SMILES | CAL PDZ FP-1 | CAL PDZ FP-2 | SR-BI uptake up | SR-BI HDL uptake | dFosB act
COc1cc(C(=O)COC(=O)c2ccc([N+](=O)[O-])o2)cc(OC)c1OC | . | 0 | -6 | 6 | 1
CC1CCN(C(=O)COC(=O)c2ccc(N3CCCC3=O)cc2)CC1 | 46* | -1 | 9 | -9 | -2
O=c1[nH]c(=O)n(C2CCCCCC2)c(O)c1C=NCc1ccc(F)cc1 | 34* | -7 | 8 | -8 | -32
Cc1cccc(NC(=S)NCc2ccc3c(c2)OCO3)c1C | 50* | -2 | 1 | -1 | -1
COc1ccc(/C=C2/SC(=S)N(CCCC(=O)Nc3ccccc3C(=O)O)C2=O)cc1 | -7 | -3 | . | . | -7
O=C(CCN1CCN(C(c2ccccc2)c2ccccc2)CC1)N/N=C/c1ccc(O)cc1O | -2 | 4 | 23 | -23 | 37*
CC(C)(C)C(=O)Nc1ccc(-c2cc3cc(Cl)ccc3o2)cc1 | -4 | -1 | -22 | 22 | 0
CCC(=O)Nc1ccc2c(c1)Cc1cc(NC(=O)CC)ccc1-2 | . | 0 | -74 | 74* | -1
O=C(c1cc2ccccc2o1)N1CCCCCC1 | -3 | -1 | 21 | -21 | -7
OC(CNCCc1ccc(Cl)cc1)COc1ccc2ccccc2c1 (stereo not drawn) | -7 | -1 | 12 | -12 | 4
CC(C)CCN1C(=O)c2ccc(C(=O)Nc3cc(C(=O)O)cc(C(=O)O)c3)cc2C1=O | 33* | 0 | 11 | -11 | -9
COC(=O)[C@]1(Cc2ccccc2)N[C@H](CN(C)C(=O)COc2ccccc2)[C@@H]2C(=O)N(Cc3ccccc3)C(=O)[C@@H]21 | -2 | 1 | -3 | 3 | -10
CC1(O)CC(c2ccc(Cl)cc2)=NN1C(=O)c1ccc([N+](=O)[O-])cc1 (stereo not drawn) | -1 | . | -89 | 89* | -2
CC1CN(C(=O)c2cc(S(=O)(=O)N3CCCC3)ccc2Cl)CC(C)O1 (stereo not drawn) | -2 | -2 | -5 | 5 | 3
O=C(Nc1cccc(-c2csc(Nc3ccccc3)n2)c1)c1cc([N+](=O)[O-])cc(C(F)(F)F)c1 | -7 | -3 | -97 | 97* | -1
O=C1Cc2ccccc2N1c1ccccc1 | -5 | -1 | 25 | -25 | -4
COc1cc(-c2cc(C(=O)Nc3ccc(N4CCOCC4)cc3)c3ccccc3n2)cc(OC)c1OC | -5 | -1 | -90 | 90* | -4
CCCN(C(=O)Cn1nc(C)c([N+](=O)[O-])c1C)c1c(N)n(Cc2ccccc2)c(=O)[nH]c1=O | . | 0 | -7 | 7 | 18*
CCOC(=O)c1c(NC(C)=O)sc2c(OCC(O)CN(CC)CC)c(Br)ccc12 (stereo not drawn) | 6 | -7 | -83 | 83* | -27
CCOc1ccc(NC(=O)CN(C)C(=O)c2ccc(N3CCCCCC3)c([N+](=O)[O-])c2)cc1OCC | . | -1 | -86 | 86* | -20
CCN(CC)c1ccc(/C=N/N2CCN(c3ccccn3)CC2)cc1 | 43* | 0 | 4 | -4 | 0
COc1ccc(OC)c(/C=C/C(=O)Nc2cccc(S(=O)(=O)NC3=NCCCCC3)c2)c1 | -4 | -7 | -65 | 65 | -3
COc1ccc(NC(=O)COc2cccc(-n3cnnn3)c2)cc1Cl | 1 | -2 | -21 | 20 | 9
CC[C@]12c3[nH]c4cc(CCC(=O)N(C)C)ccc4c3CCN1C(=O)[C@@H](CC(=O)NCc1ccco1)C[C@@H]2C(=O)N1CCN(C(=O)C2CC2)CC1 | 4 | 0 | -3 | 3 | -12
COc1ccc(-c2cc3c(=O)n(CC(=O)NCc4ccc(Cl)cc4)ncn3n2)cc1 | . | -1 | -12 | 12 | 0
SMILES | CAL PDZ FP-1 | CAL PDZ FP-2 | SR-BI uptake up | SR-BI HDL uptake | dFosB act
CCc1ccc(CNCCNCC(C)O)cc1 (stereo not drawn) | . | -2 | 2 | -2 | -5
CCCOc1cc(N(CC)CC)ccc1/C=C(/C#N)c1nc2ccc(C)cc2[nH]1 | -6 | -2 | -89 | 89* | -22
COc1ccc(C(=O)Nc2ccc(N3CCOCC3)cc2)cc1S(=O)(=O)NC1CCCC1 | 4 | 0 | -76 | 76* | -5
Cn1ccnc1C(OC(=O)c1ccccc1)C(F)(F)F (stereo not drawn) | 2 | 0 | 6 | -6 | 0
OCCn1c(SC2CCCCC2)nc2ccccc21 | 47* | 0 | 0 | 0 | -1
COc1ccc(S(=O)(=O)Nc2ccc(-c3ccc4nnc(C)n4n3)cc2)c(OC)c1 | . | 0 | -15 | 15 | 22*
Cc1cc(C)n2c(SCC(=O)N(CC(C)C)c3c(N)n(CC(C)C)c(=O)[nH]c3=O)nnc2n1 | 70* | -1 | -11 | 11 | 2
COc1ccc(CCN(C)C(=O)COc2cccc(-n3cnnn3)c2)cc1OC | 8 | 0 | 13 | -13 | -2
COc1ccc(-c2sc3ccccc3c2/C=C/c2ccc(OC)c(OC)c2)cc1 | -1 | 0 | -82 | 82* | 7
